Bioassay records as filed in PubChem.
procasp3 activ: activators of human procaspase-3 D3A mutant, primary screen, biochemical, absorbance, PC-3 D3A mutant, single concentration; Caspase-3 (Homo sapiens), P42574; recombinant procaspase-3 D3A, Ac-DEVD-pNA absorbance 405 nm; activation, % at 8.5 µM; 330,000 compounds, 0.11% hits;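 active means activation above the mean of all tested compounds plus 3 SD, cut at about 21% in these data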
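Assay system: Autoprocessing-dead procaspase-3 D3A mutant enzyme; also added: Ac-DEVD-pNA; doses: one concentration, 8.5 µM nominal, 0.8% DMSO; times: 1 h compound preincubation, 2 h substrate hydrolysis at 25 °C; technique: 405 nm absorbance of p-nitroaniline, reads at 0 and 120 min; measure: % activation between DMSO and enzyme-spiked controls; repeats: single replicate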
proCasp7 act: procaspase-7 activators, primary screen, counter-screen for procaspase-3 activator project, biochemical, absorbance, HTS, human; activation, % at 8.5 µM; 330,000 compounds, 0.093% hits; recombinant procaspase-7, Ac-DEVD-pNA absorbance 405 nm; D23A/D198A/D206A triple mutant, cannot self-cleave; scale: DMSO 0, 5 µM enzyme 100;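 active means percent activation above the screen-wide mean plus 3 SD, cut at about 25% in these data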
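Test system: Procaspase-7 triple mutant (PC-7 D3A). Also added: Ac-DEVD-pNA substrate, 400 µM as added. Schedule: 1 h enzyme–compound preincubation and 2 h substrate reaction, both 25 °C. Signal: p-Nitroaniline absorbance at 405 nm, read at 0 and 120 min. Control set: low DMSO alone, high DMSO plus 5 µM PC-7.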
Apaf1 inhib: inhibitors of human Apaf-1 apoptosome, primary screen, biochemical, DEVD-Rh110 fluorescence, uHTS. Apoptotic protease-activating factor 1 (Homo sapiens), O14727. reconstituted apoptosome caspase-3 activity. inhibition, % at 20 µM. 330,000 compounds, 0.71% hits; active means inhibition of at least 40% at 20 µM
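Material: reconstituted apoptosome with Apaf-1, cytochrome c, caspase-9, procaspase-3, dATP / Buffer or medium: pH 7.5 Hepes buffer with CHAPS, BSA, DTT / Also added: cytochrome c with DEVD-Rh110 / Schedule: compound with Apaf-1, dATP, procaspase-3 30 min, then 50 min reaction, room temperature / Technique: rhodamine 110 fluorescence at Ex 480/Em 540 nm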
GSTO1 inh: inhibitors of recombinant GSTO1, primary screen, counter-screen for RBBP9 inhibitor project, biochemical, fluorescence polarization; Glutathione S-transferase omega-1 (Homo sapiens), P78417; activity-based probe fluorescence polarization; inhibition, % at 5.96 µM; 300,000 compounds, 1.1% hits; AID 1974, 2009;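 active means inhibition above the campaign mean inhibition plus 3 SD, cut at about 35% in these data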
EBNA-1 inhibitor: EBNA-1 DNA-binding inhibitors, primary screen, biochemical, fluorescence polarization; inhibition, % at 14.8 µM; 300,000 compounds, 0.34% hits; AID 1950, 2009; in the data active means inhibition above about 28%
ZTA counter: counter-screen for EBNA-1 inhibitors: inhibitors of Epstein-Barr virus ZTA. P03206. ZTA-DNA binding, fluorescence polarization. inhibition, % at 11 µM. 320,000 compounds, 0.15% hits. AID 2234; in the data active means inhibition above about 33%
Apaf-1 inh conf: Apaf-1 inhibitors, single-dose retest, confirmation, biochemical, fluorescence, DEVD-Rh110, 20 µM; shares compounds with Apaf1 inhib; reconstituted apoptosome, caspase-3 DEVD-Rh110 fluorescence; inhibition, % at 20 µM; 1,800 compounds, 25% hits; AID 504614, 2011;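 active means mean inhibition of at least 40% at 20 µM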
Rh110 quench: Rh110 fluorescence interference by putative Apaf-1 inhibitors, confirmation, artefact control for Apaf-1 inhibitor project, biochemical, 20 µM; 1,800 tested, under 10 active; quenched caspase reaction; activation (fluorescence interference), % at 20 µM; shares compounds with Apaf1 inhib;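 active means signal rise of 40% or more at 20 µM, treated as a fluorescence artifact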
Apaf1 inh interf: fluorescence interference of Apaf-1 inhibitor hits, dose response, artefact control for Apaf-1 inhibitor project; IC50, µM; fluorescence interference counterscreen, Apaf-1 assay format; AID 588538, 2011; shares compounds with Apaf1 inhib; 460 tested, under 10 active; call rule not given here
Each line names hits and unclear results; the compound was inactive in the other large screens (follow-up assays come after a bar, where shown). Hits are enriched below; roughly 1.8% of the tested compounds scored in any of these assays.

CNC(=O)/C(C#N)=C\c1ccc(CNS(=O)(=O)c2ccccc2)o1	none
COc1ccc(CNC(=O)COC(=O)Cc2ccc(Br)cc2)cc1	none (no result: GSTO1 inh, EBNA-1 inhibitor, ZTA counter)
CCCCCCCCCn1c2c(c(=N)c3c1CCC3)CCCC2	Apaf1 inhib 51 (no result: procasp3 activ, proCasp7 act, GSTO1 inh, EBNA-1 inhibitor, ZTA counter) | Apaf-1 inh conf inactive | Rh110 quench inactive
CC(C)[C@H]1COCCS(=O)(=O)N1Cc1ccccc1-c1ccc(F)cc1	none (no result: GSTO1 inh, EBNA-1 inhibitor, ZTA counter)
COCCNC(=O)CN(c1cccc(OC)c1)S(=O)(=O)c1ccc(C)cc1	Apaf1 inhib 57.1 | Apaf-1 inh conf inactive | Rh110 quench inactive
CCOC(=O)c1[nH]c2ccccc2c1N=CN(C)C	none
Cc1cc2oc3cc(NCCC4CCCN4C)ccc3c(=O)c2cc1C (configuration not stated)	Apaf1 inhib 43.5 | Apaf-1 inh conf inactive | Rh110 quench inactive
CC(C)OCc1ccc(C(=O)N2CCN(CC(=O)N3CCCC3)CC2)cc1	none (no result: GSTO1 inh, EBNA-1 inhibitor, ZTA counter)
c1ccc2c(c1)CC/C2=N/Nc1nc2ccccc2[nH]1	Apaf1 inhib 57.1 | Apaf-1 inh conf inactive | Rh110 quench inactive
Cc1ccc(N2CCN(S(=O)(=O)c3cccs3)CC2C)cc1 (configuration not stated)	Apaf1 inhib 62.2 | Apaf-1 inh conf inactive | Rh110 quench inactive
CCOC(=O)c1[nH]c(=O)c2ccccc2c1O	Apaf1 inhib 75.3 | Apaf-1 inh conf inactive | Rh110 quench inactive
CCOC(=O)c1cccc(NC(=O)COc2ccc([N+](=O)[O-])cc2)c1	none
CN(CC(=O)Nc1ccc(Cl)c(Cl)c1)C(=O)C1CCCC1	none (no result: GSTO1 inh, EBNA-1 inhibitor)
Cc1c(CCOC(=O)CC23CC4CC(CC(C4)C2)C3)sc[n+]1CC(=O)c1ccc(Br)cc1	Apaf1 inhib 49.3 | Apaf-1 inh conf inactive | Rh110 quench inactive
COc1ccccc1C(=O)NC(CCSC)C(=O)N1CCC(Cc2ccccc2)CC1 (configuration not stated)	Apaf1 inhib 44.0 | Apaf-1 inh conf inactive | Rh110 quench inactive
Cc1ccc2occ(/C=N/O)c(=O)c2c1	none
COc1ccc(Cn2nc(-c3ccccc3)c(N3CCCCC3)cc2=O)cc1	Apaf1 inhib 46 | Apaf-1 inh conf inactive | Rh110 quench inactive
O=c1cc(N2CCCCC2)c(-c2ccccc2)nn1Cc1ccccc1	none
O=C(NC1(O)C(=O)c2ccccc2C1=O)c1c(Cl)cccc1Cl	Apaf1 inhib 96, GSTO1 inh 79 | Apaf-1 inh conf 97 | Rh110 quench inactive | Apaf1 inh interf inactive
COc1ccccc1NC(=S)Nc1cccc2cnccc12	Apaf1 inhib 97.0 | Apaf-1 inh conf inactive | Rh110 quench inactive
CCn1c(SCC(=O)N/N=C/C=C\c2ccco2)nc2ccccc21	Apaf1 inhib 46.9 | Apaf-1 inh conf inactive | Rh110 quench inactive
CCN(CC(=O)NCc1cccs1)C(=O)c1ccc(NS(=O)(=O)c2ccc(C(C)=O)cc2)cc1	none
Cc1cccc(S(=O)(=O)C(C#N)c2nc3ccccc3nc2N2CCCC2)c1 (configuration not stated)	Apaf1 inhib 55 | Apaf-1 inh conf inactive | Rh110 quench inactive
Cc1cc(O)c(C(C)C)cc1N=Cc1cc([N+](=O)[O-])ccc1O	Apaf1 inhib 44 | Apaf-1 inh conf inactive | Rh110 quench inactive
